According to the RNAGym collection of RNA variant scans (doi:10.1126/science.aae0568):
Fewer inactive variants are shown than the library holds.

B1: tRNA (parent)
chain: GUUCCGUUGGCGUAAUGGUAACGCGUCUCCCUCCUAAGGAGAAGACUGCGGGUUCGAGUCCCGUACGGAACG

Variants of: B1
Test: yeast fitness relative to wild type (ratio to wild type); higher = fitter; tRNA-Arg(CCU), competitive growth, 37 C, YPD
Outline: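 Genotype frequency changes were the basis for Darwinian fitness relative to wild type. The frequencies came from 100-nucleotide paired-end sequencing of gene amplicons from the start population and each end population of pooled yeast strains with tRNA-Arg(CCU) gene variants at the native locus. Competition ran in YPD at 37°C for 24 hours in six replicates, genotypes needed ≥ 100 starting reads, and estimates < 0.5 were set to 0.5.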

Variant	yeast fitness
G12A G52A G68A	≤ 0.5
G12A G52A U59A A69C A70C	≤ 0.5
G12A G58C	0.935
G12A G63A	0.897
G12A G68C	0.667
G12A G68U	0.863
G12A U13A A37G A40G U59A	≤ 0.5
G12A U13A A65C	≤ 0.5
G12A U13C A15C C46G	≤ 0.5
G12A U13C C49U	0.674
G12A U13C U16A U19G G23A G58A G68A	≤ 0.5
G12A U13G G67A	≤ 0.5
G12A U19C	0.982
G12A U19C A21C	0.685
G12A U19C A21U	0.905
G12A U19C A21U G58C	0.94
G12A U19C G23C G67C	≤ 0.5
G12A U26A C30G C33U	≤ 0.5
G12A U28G C30G C49U U64C	≤ 0.5
G12A U28G C33G	≤ 0.5
G12A U32C U47A C49G C60U	≤ 0.5
G12A U32G C46A	≤ 0.5
G12A U32G U35A G38C G51C C66U	≤ 0.5
G12A U35A G58A	0.524

Variant	yeast fitness
G12A U35C G41A G51C	≤ 0.5
G12A U35G G58A G68A	≤ 0.5
G12A U47C C49A A57U	0.53
G12A U59A	0.8
G12C A14U C29U	≤ 0.5
G12C A15G A45G G50C A69C	≤ 0.5
G12C A15U C24A	0.528
G12C A15U C24A G48C C61U	≤ 0.5
G12C A15U C33U C49G G58A	≤ 0.5
G12C A20C C31G	0.596
G12C A20C C31G A65G	0.527
G12C A20C G48A	0.749
G12C A20C G58C A70U	≤ 0.5
G12C A20G C46G	0.548
G12C A20U A21G C22G G50A C61A	≤ 0.5
G12C A20U C33U C66U	≤ 0.5
G12C A21U G50C A70C	≤ 0.5
G12C A40C A42U C49G C66G	≤ 0.5
G12C A40G G50U C62U	≤ 0.5
G12C A42G A45G	0.627
G12C A42G A70U	0.592
G12C A43C	0.825
G12C A43G	0.694
G12C A43G C61U	≤ 0.5

Variant	yeast fitness
G12C A43G U54C A69C A70C	≤ 0.5
G12C A43U A70C	0.521
G12C A43U U59A A69G	≤ 0.5
G12C A45C C61A	0.686
G12C A45U A70U	0.564
G12C A45U C62G A65G	0.604
G12C A57C	0.545
G12C A65U	0.735
G12C A70U	0.707
G12C C22G C55U	0.581
G12C C22G G25C G48A	0.915
G12C C22U A40C G52C G67A	≤ 0.5
G12C C22U U54C	0.683
G12C C22U U54C C61U	0.532
G12C C24G U35C	≤ 0.5
G12C C24U	0.651
G12C C24U C49U C55U G68C	≤ 0.5
G12C C24U U64G	≤ 0.5
G12C C27A G38A	0.584
G12C C27A G56C	0.702
G12C C27G G56C	≤ 0.5
G12C C27G U35A G52A A57G A69U A70U	≤ 0.5
G12C C29G	0.58
G12C C29U A42U U47C C62U	≤ 0.5

Variant	yeast fitness
G12C C30A G48A C55G	0.607
G12C C30U A70U	≤ 0.5
G12C C31A A40C C62U	≤ 0.5
G12C C31U A65C A69U	≤ 0.5
G12C C33A	0.682
G12C C33U A42C	≤ 0.5
G12C C34A G58C A65U A69C	≤ 0.5
G12C C34G	0.696
G12C C34U C46A	≤ 0.5
G12C C34U G44A G52A	≤ 0.5
G12C C46A G68U	≤ 0.5
G12C C46U C49G A70U	0.526
G12C C49U A70U	0.692
G12C C55G	0.608
G12C C55U C61G	≤ 0.5
G12C C60A	0.588
G12C C60U A70C	≤ 0.5
G12C C66A	0.676
G12C G17A A20U C34A A42C G48A C62U	≤ 0.5
G12C G17A A20U G58U	≤ 0.5
G12C G17A C34G A40U A42U G67C	≤ 0.5
G12C G17C	0.637
G12C G18C A45G	≤ 0.5
G12C G18C G25A C66U	≤ 0.5

Variant	yeast fitness
G12C G18C G67U	≤ 0.5
G12C G18C U35A G39A U53A	≤ 0.5
G12C G23C A42U G44C U54A	≤ 0.5
G12C G23C A45U	0.609
G12C G25A	0.848
G12C G25C C60A A69U	≤ 0.5
G12C G25C C66G	≤ 0.5
G12C G38A	0.687
G12C G44C C66U	0.573
G12C G58A C62U A69C	0.699
G12C G63C	0.699
G12C U13A G23A A37C C61U	0.586
G12C U13C A20C C24G G39C G68C	0.511
G12C U13C U26A C33A C34G	≤ 0.5
G12C U16A A21C	≤ 0.5
G12C U16A C24G G58C C61G	≤ 0.5
G12C U16A C60G C61U G68A	≤ 0.5
G12C U19A C27G A65C	0.557
G12C U19A C27G C62A	≤ 0.5
G12C U19C	0.66
G12C U19G A20C A21C C31U C61A	≤ 0.5
G12C U26A C33A C34G A69G	≤ 0.5
G12C U26A G48A G56C	≤ 0.5
G12C U32G C33G G58A	≤ 0.5

Variant	yeast fitness
G12C U32G C33G G67C	≤ 0.5
G12C U32G C33G G68C	≤ 0.5
G12C U32G C33G U47C A57C	≤ 0.5
G12C U47A A70G	0.554
G12C U47G C49A A69U	≤ 0.5
G12C U53A	0.594
G12C U54A A65C	≤ 0.5
G12C U59A A69C	≤ 0.5
G12C U59C C60A	≤ 0.5
G12U A15G A20C C24G	≤ 0.5
G12U A36G	0.758
G12U A57C	≤ 0.5
G12U G39A C66G	≤ 0.5
U13A	0.993
U13A A14C A21C G25A C61A	≤ 0.5
U13A A14C C22A	≤ 0.5
U13A A14G C66U G68C	≤ 0.5
U13A A14U C22A G48C	≤ 0.5
U13A A14U C22G A37G G41A	≤ 0.5
U13A A14U C49A	≤ 0.5
U13A A15C A45G C55U C61G A69C	≤ 0.5
U13A A15C C33G C49U A69C	≤ 0.5
U13A A15C U54G C66G G67C	≤ 0.5
U13A A15G C66U	0.644

Variant	yeast fitness
U13A A15G G48A G63A A65C	≤ 0.5
U13A A15G U16G A57G C61A	≤ 0.5
U13A A15U C24U A37U G67C	0.591
U13A A20C A70C	≤ 0.5
U13A A20G A42G C46U	≤ 0.5
U13A A20G C24U U35C C49U C60A C66G	≤ 0.5
U13A A21C A42G	0.502
U13A A21C U35C G39A A42C A43G C46U	0.63
U13A A21C U35C G39A A42C A43G C46U A65C	0.55
U13A A21G	1.04
U13A A21U A42U G44C	0.652
U13A A37G	0.714
U13A A40U A43C	0.693
U13A A40U C55U	0.681
U13A A42U G63A	0.699
U13A A45C C49A A65U	≤ 0.5
U13A A45G	0.92
U13A A57C	0.604
U13A A69C	0.988
U13A C22G C27G C31G C61G A69U	≤ 0.5
U13A C22G G25C C27U C30G A36G C55A A69U	≤ 0.5
U13A C22G G25C C27U C30G A57C A69U	≤ 0.5
U13A C22G G25C C27U C30G C55A	≤ 0.5
